According to ChEMBL document CHEMBL4400543, “Identification and Characterization of AES-135, a Hydroxamic Acid-Based HDAC Inhibitor That Prolongs Survival in an Orthotopic Mouse Model of Pancreatic Cancer” (J Med Chem, 2019):

Columns and labels:
Histone deacetylase 3 = Histone deacetylase 3 (Homo sapiens, UniProt O15379); assay: Inhibition of recombinant human HDAC3 expressed in SF9 baculoviral system using FAM-labeled acetylated peptide as substrate by EMSA
Summary of the method: (§1)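 Full-length recombinant human enzyme from an Sf9 baculovirus system, in 100 mM HEPES pH 7.5 with 25 mM KCl, 0.1% BSA, 0.01% Triton X-100 and 1% DMSO. Final enzyme was 0.5 nM for HDAC3, 60 nM for HDAC6 and 5.0 nM for HDAC8. FAM-acetylated peptide was 1 μM. The read-out was product/(substrate+product) by microfluidic mobility shift, with inhibition set against DMSO and no-enzyme controls (quadruplicate). Compounds were tested at 12 threefold-spaced concentrations, and IC50 came from a four-parameter sigmoid fit.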

[1] = molecular target: T1, Protein deacetylase HDAC6 (Homo sapiens, UniProt Q9UBN7); assay: Inhibition of recombinant human HDAC6 expressed in SF9 baculoviral system using FAM-labeled acetylated peptide as substrate by EMSA; summary of the method: as §1
T1 sequence (Q9UBN7 whole entry): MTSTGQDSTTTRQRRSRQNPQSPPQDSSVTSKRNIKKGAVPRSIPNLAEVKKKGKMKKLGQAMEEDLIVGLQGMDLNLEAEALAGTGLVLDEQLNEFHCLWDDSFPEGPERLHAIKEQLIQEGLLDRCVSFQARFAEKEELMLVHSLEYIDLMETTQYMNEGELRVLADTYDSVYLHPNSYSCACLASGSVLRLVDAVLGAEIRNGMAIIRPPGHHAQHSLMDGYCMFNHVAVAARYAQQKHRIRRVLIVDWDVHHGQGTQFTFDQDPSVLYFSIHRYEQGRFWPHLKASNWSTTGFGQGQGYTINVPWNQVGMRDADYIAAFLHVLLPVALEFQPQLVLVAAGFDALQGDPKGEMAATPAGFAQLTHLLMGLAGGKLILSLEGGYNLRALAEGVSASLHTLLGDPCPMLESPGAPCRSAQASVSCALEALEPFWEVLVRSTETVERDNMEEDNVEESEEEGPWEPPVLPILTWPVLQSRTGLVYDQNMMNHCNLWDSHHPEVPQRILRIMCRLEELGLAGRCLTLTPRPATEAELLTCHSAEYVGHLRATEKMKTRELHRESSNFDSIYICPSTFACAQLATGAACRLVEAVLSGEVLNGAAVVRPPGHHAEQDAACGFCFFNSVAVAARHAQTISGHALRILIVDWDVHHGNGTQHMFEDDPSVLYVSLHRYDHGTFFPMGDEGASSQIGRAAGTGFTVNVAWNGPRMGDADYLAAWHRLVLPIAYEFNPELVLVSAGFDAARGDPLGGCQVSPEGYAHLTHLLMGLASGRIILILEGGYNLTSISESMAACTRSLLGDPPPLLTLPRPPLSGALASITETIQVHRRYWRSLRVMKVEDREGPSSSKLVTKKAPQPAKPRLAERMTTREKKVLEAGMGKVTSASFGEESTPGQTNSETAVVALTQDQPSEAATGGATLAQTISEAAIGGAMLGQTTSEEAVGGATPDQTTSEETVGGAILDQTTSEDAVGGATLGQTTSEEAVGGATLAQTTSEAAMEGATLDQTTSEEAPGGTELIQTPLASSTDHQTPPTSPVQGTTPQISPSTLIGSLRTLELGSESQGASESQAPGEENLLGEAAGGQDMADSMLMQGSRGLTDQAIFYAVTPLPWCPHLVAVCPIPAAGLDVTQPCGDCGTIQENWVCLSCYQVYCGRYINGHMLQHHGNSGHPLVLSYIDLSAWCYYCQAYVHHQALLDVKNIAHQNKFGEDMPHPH

Histone deacetylase 8 = molecular target: T2, Histone deacetylase 8 (Homo sapiens, UniProt Q9BY41); assay: Inhibition of recombinant human HDAC8 expressed in SF9 baculoviral system using FAM-labeled acetylated peptide as substrate by EMSA; summary of the method: as §1
T2 sequence (Q9BY41 whole entry): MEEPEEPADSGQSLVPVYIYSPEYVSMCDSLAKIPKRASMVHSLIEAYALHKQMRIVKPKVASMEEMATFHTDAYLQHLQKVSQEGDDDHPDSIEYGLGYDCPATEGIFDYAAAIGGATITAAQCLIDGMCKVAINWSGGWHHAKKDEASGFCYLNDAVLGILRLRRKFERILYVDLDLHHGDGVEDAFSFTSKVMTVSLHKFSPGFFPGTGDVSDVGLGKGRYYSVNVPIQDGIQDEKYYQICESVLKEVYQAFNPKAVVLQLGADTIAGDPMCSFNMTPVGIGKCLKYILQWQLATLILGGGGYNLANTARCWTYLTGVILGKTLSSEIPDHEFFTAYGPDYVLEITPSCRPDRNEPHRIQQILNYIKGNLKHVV

Histone deacetylase 11 = molecular target: T3, Histone deacetylase 11 (Homo sapiens, UniProt Q96DB2); assay: Inhibition of recombinant human HDAC11 expressed in SF9 baculoviral system using FAM-labeled acetylated peptide as substrate by EMSA
T3 sequence (Q96DB2 whole entry): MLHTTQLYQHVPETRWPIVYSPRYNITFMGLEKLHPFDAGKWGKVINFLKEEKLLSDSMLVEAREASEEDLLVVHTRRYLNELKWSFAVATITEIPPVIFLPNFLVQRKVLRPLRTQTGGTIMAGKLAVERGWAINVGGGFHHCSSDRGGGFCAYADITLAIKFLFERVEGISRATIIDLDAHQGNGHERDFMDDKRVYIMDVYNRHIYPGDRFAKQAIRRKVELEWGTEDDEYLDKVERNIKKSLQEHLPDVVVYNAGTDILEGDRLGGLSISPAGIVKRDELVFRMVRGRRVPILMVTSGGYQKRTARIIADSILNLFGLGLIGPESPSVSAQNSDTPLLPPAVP
Summary of the method: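 Full-length human HDAC11 (Sf9-expressed), 10 nM final, in 100 mM HEPES pH 7.5, 25 mM KCl, 0.1% BSA, 0.01% Triton X-100, 1% DMSO. FAM-acetylated peptide substrate at 100 μM, mobility-shift read-out. Product/(substrate + product) converted to % inhibition. IC50 from a four-parameter fit; dose-response spans 12 threefold dilutions from 30.0 μM.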

[2] = Intrinsic clearance in ICR/CD1 mouse hepatocytes assessed per million cells at 1 uM up to 120 mins by LC-MS/MS analysis; assay type: ADME, cell-based, Hepatocyte; settings: 2 h
[3] = Half life in ICR/CD1 mouse hepatocytes at 1 uM up to 120 mins by LC-MS/MS analysis; assay type: ADME, cell-based, Hepatocyte; settings: 2 h
[4] = Cytotoxicity against mouse KPC monolayer cells assessed as reduction in tumor spheroid intensity after 72 hrs by Alamar Blue assay; assay type: functional, cell-based
Summary of the method: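 Monolayer proliferation of STR-authenticated, mycoplasma-checked patient-derived PDAC lines and mouse KPC cells. Plated at 2000 cells/well, treated 72 h, read by alamarBlue. At least triplicate, n = 3–5.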

Sequence of Histone deacetylase 3 (O15379 whole entry): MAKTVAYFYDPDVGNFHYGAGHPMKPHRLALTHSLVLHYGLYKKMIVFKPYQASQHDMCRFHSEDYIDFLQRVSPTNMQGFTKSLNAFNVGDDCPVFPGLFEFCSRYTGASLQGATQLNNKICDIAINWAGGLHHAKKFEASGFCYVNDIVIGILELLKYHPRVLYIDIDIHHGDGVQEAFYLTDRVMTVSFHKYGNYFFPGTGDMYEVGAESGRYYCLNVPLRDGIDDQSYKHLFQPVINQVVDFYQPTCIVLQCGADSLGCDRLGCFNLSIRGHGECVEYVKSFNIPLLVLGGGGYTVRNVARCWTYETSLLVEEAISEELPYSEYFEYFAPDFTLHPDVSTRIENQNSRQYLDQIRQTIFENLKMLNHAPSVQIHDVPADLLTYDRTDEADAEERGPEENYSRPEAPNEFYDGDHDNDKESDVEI

| Structure (SMILES) | IC50 (Histone deacetylase 3) [nM] | IC50 [1] [nM] | IC50 (Histone deacetylase 8) [nM] | IC50 (Histone deacetylase 11) [nM] | CLH [2] [µL/min] | t1/2 [3] [min] | IC50 [4] [nM] |
| --- | --- | --- | --- | --- | --- | --- | --- |
| O=C(NO)c1ccc(N(Cc2ccc(C(F)(F)F)cc2)C(=O)CN(Cc2c(F)c(F)c(F)c(F)c2F)S(=O)(=O)c2ccc(F)cc2)cc1 | > 1000 | 86 | > 1000 | 191 | 37.4 | 37.1 | – |
| Cc1[nH]c2ccccc2c1CCNCc1ccc(/C=C/C(=O)NO)cc1 [PANOBINOSTAT] | – | – | – | – | – | – | 8500 |
| O=C(NO)c1ccc(N(Cc2ccc(C(F)(F)F)cc2)C(=O)CN(Cc2ccccc2C(F)(F)F)S(=O)(=O)c2ccc(F)cc2)cc1 | > 1000 | 93 | > 1000 | 304 | – | – | – |
| O=C(NO)c1ccc(N(Cc2ccc(C(F)(F)F)cc2)C(=O)CN(Cc2ccccc2C(F)(F)F)S(=O)(=O)c2ccc(F)cc2F)cc1 | > 1000 | 151 | > 1000 | 346 | – | – | – |
| CC(C)(C)c1ccc(CN(C(=O)CN(Cc2ccccc2C(F)(F)F)S(=O)(=O)c2ccc(F)cc2F)c2ccc(C(=O)NO)cc2)cc1 | > 1000 | 289 | > 1000 | 288 | – | – | – |
| CC(C)(C)c1ccc(CN(C(=O)CN(Cc2ccccc2C(F)(F)F)S(=O)(=O)c2ccc(F)c(F)c2)c2ccc(C(=O)NO)cc2)cc1 | > 1000 | 362 | > 1000 | 254 | – | – | – |
| O=C(NO)c1ccc(N(Cc2ccc(C(F)(F)F)cc2)C(=O)CN(Cc2ccccc2C(F)(F)F)S(=O)(=O)c2ccc(F)c(F)c2)cc1 | > 1000 | 188 | > 1000 | 396 | – | – | – |
| CC(C)(C)c1ccc(CN(C(=O)CN(Cc2ccccc2C(F)(F)F)S(=O)(=O)c2ccc(F)cc2)c2ccc(C(=O)NO)cc2)cc1 | > 1000 | 230 | > 1000 | 253 | – | – | – |
